OX1R antag-1 – OX1R (human) antagonism; inhibition, % at 6.6 µM; OX1R-expressing cells, FRET antagonist read-out; O43613; AID 485270; 330,000 tested, 1.8% active; in the data active = inhibition mostly above about 38%, no sharp cut-off; inactive = mostly below about 40%;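 also: 0% = agonist challenge alone and 100% = reference antagonist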
Target sequence (O43613 whole entry, looked up): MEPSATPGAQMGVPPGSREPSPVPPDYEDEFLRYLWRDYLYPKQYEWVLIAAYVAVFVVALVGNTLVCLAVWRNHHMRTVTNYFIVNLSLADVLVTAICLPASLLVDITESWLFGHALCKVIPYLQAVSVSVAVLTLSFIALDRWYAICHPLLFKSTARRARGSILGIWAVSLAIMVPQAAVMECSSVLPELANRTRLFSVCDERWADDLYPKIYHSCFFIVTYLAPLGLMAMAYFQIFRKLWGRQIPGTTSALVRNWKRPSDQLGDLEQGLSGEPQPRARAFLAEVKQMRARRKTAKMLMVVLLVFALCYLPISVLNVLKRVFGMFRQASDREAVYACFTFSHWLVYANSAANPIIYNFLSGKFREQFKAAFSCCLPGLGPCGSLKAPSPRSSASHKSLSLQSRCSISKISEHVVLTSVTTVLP
TAAR1 ag – human TAAR1 agonism; CHO RD-HGA16 TAAR1, Fluo-8 calcium fluorescence; vehicle wells 0%, saturating PEA agonist 100%; 360,000 tested, 0.99% active; activation, % at 3 µM; AID 624467; Q96RJ0;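 active = activation above the mean activation of all test compounds in the run plus 3 SD, cut at about 38% in these data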
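Signal – calcium-sensitive Fluo-8 signal, excitation 470-495, emission 515-575 nm · System – RD-HGA16 (CHO) cells co-expressing Gα16 and hTAAR1 · Incubation – 17-24 h seeding, 75 min 37 °C dye, 30 min RT · Compound dosing – 3 µM single concentration · Repeats – no replicates (n 1)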
GPR7 antag – human neuropeptides B/W receptor 1 antagonism; P48145; GPR7-expressing cells, fluorescence antagonist assay; inhibition, % at 4.4 µM; 290,000 tested, 1.1% active; in the data active = inhibition above about 16%, passing the limit was not always enough;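 also: cells stimulated with the agonist NPW; 0% = agonist with vehicle and 100% = vehicle without agonist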
Target sequence (P48145 whole entry, looked up): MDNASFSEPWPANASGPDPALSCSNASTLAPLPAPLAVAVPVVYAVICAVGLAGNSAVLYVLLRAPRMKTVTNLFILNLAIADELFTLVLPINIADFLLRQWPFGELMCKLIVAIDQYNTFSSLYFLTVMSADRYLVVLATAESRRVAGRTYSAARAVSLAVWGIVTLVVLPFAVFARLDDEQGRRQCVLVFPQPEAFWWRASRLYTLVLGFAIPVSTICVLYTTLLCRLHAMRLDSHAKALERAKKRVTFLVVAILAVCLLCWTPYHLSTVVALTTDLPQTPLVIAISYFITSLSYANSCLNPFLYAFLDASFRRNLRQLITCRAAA
TAAR1 antag – human TAAR1 antagonism; 360,000 tested, 1.5% active; inhibition, % at 3 µM; Q96RJ0; CHO RD-HGA16 TAAR1, Fluo-8 calcium fluorescence, antagonist; AID 624466;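 active = inhibition above a per-plate cutoff, the mean inhibition of test compounds on that plate plus 3 SD, cut at about 49% in these data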;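 also: 0% = DMSO plus EC80 beta-PEA response and 100% = DMSO alone without agonist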
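Material: CHO RD-HGA16 cells bearing hTAAR1; compound dosing: one-point dosing, 3 µM nominal final; schedule: dye loading 75 min at 37 °C, then 30 min room temperature; measured by: calcium fluorescence with Fluo-8; control set: vehicle and agonist controls; replication: n of 1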
OX1R antag-2 – antagonists of human orexin 1 receptor | O43613 | 330,000 tested, 0.43% active | AID 434989 | CHO/OX1R cells, Fluo-8 calcium fluorescence, orexin A | inhibition, % at 5 µM;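 active = inhibition above its plate's threshold, mean inhibition of all tested compounds on the plate plus 3 SD, cut at about 37% in these data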;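 also: 0% = orexin A challenge wells and 100% = SB-334867-A antagonist wells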
CHO parental Ca – counter-screen for OX1R antagonists: effect in parental CHO cells; parental CHO-K1, ATP-induced calcium, Fluo-8 fluorescence; inhibition, % at 5.6 µM; 330,000 tested, 0.63% active;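 active = inhibition above that plate's mean sample inhibition plus 3 SD, cut at about 26% in these data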;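 also: 0% = ATP-challenged DMSO wells and 100% = DMSO wells without ATP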
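Measured by: calcium-sensitive Fluo-8 fluorescence / Test system: CHO parental line / Controls: ATP-challenged DMSO wells low, unchallenged DMSO wells high / Measure: % inhibition / Compound: single nominal dose of 5.6 µM per compound / Replicates: single well per compound, no replicates / Reagent: ATP as calcium-mobilizing challenge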
TAAR1 ag confirm – confirmation of human TAAR1 agonists; CHO RD-HGA16 TAAR1, Fluo-8 calcium fluorescence; scaled: DMSO 0%, maximal phenethylamine 100%; 2,400 tested, 82% active; activation, % at 3 µM; shares compounds with TAAR1 ag;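 active = activation above a cutoff set at the run's mean compound activation plus 3 SD, cut at about 39% in these data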
Ga16 nonsel ag – nonselective agonism, TAAR1 counter-screen | CHO-Ga16 parental, Fluo-8 calcium fluorescence; normalized to maximal ATP response, DMSO zero | shares compounds with TAAR1 ag | 2,400 tested, 50% active | activation, % at 3 µM;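 active = activation above the run cutoff, the mean activation over all tested wells plus 3 SD, cut at about 12% in these data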;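 also: 0% = DMSO wells and 100% = maximal ATP response on the peak over basal ratio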
TAAR1 desensitize – human TAAR1 agonist that also desensitizes the receptor. shares compounds with TAAR1 ag. CHO RD-HGA16 hTAAR1, Fluo-8 calcium, beta-PEA response inhibition. inhibition, % at 3 µM. 2,400 tested, 46% active;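 active = inhibition above the run cutoff, the mean inhibition of all test compounds plus 3 SD, cut at about 49% in these data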;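 also: beta-PEA stimulus applied at its EC80; loss of beta-PEA calcium signal after compound pretreatment read as receptor desensitization; 0% = DMSO with beta-PEA at EC80 and 100% = DMSO alone without agonist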
Ga16 nonsel ant – nonselective Ga16 antagonism, counter-screen; AID 651952; shares compounds with TAAR1 ag; CHO-Ga16 ATP-induced calcium, Fluo-8 fluorescence; 2,400 tested, 39% active; inhibition, % at 3 µM;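 active = inhibition above the plate's mean compound inhibition plus 3 SD, computed per plate, cut at about 22% in these data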;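 also: 0% = EC80 ATP with DMSO and 100% = DMSO wells without ATP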
An asterisk follows results filed as active; / = no result given. Compounds with a hit are over-represented: about 4.6% of the library has one in this group of screens.

SMILES | OX1R antag-1 | TAAR1 ag | GPR7 antag | TAAR1 antag | OX1R antag-2 | CHO parental Ca | TAAR1 ag confirm | Ga16 nonsel ag | TAAR1 desensitize | Ga16 nonsel ant
CNC(=O)C[C@@H]1C(=O)N(C2CCCCC2)CC1(C)C | / | -0.6 | / | -0.1 | / | / | / | / | / | /
Cc1ccc(-c2nc3ccccc3[nH]2)cc1NC(=O)c1ccc2c(c1)OCO2 | 9.9 | 17.3 | 7.8 | 6.4 | -13.6 | -16.6 | / | / | / | /
Cc1ccccc1NC(=O)CNC(=O)c1ccc(C(F)(F)F)cc1 | 20.3 | -1.6 | -4.0 | 4.6 | -8.4 | -10.3 | / | / | / | /
COc1cccc(N=C(N)N)c1 | 18.3 | 67.5* | -16.6 | 53.0* | 11.6 | 4.9 | 82.8* | 1.6 | 74.9* | 5.1
COc1cc2nc(Nc3ccc(F)cc3)nc(N)c2cc1OC | 1.4 | 58.6* | -11.1 | 33.0 | -21.2 | -9.7 | 54.0* | 4.1 | 40.5 | 14.5
COc1ccc(OCC(=O)NNC(=S)NC(=O)c2ccc(Br)o2)cc1 | -2.3 | 55.3* | -5.0 | 13.8 | -8.2 | -7.8 | 34.1 | 17.6* | 24.2 | 20.6
COc1ccc(/C=C/C(=O)Nc2ccccc2C(F)(F)F)cc1 | 2.4 | 47.8* | 0.8 | 28.9 | -13.0 | -7.5 | 16.3 | 9.5 | 19.3 | 16.2
COc1ccccc1S(=O)(=O)Cc1ccc(C(=O)N2CCN(c3ccc(C)cc3)C(C)C2)o1 (centres undefined) | 5.2 | 12.2 | -10.6 | 40.9 | -40.9 | -13.7 | / | / | / | /
COC(=O)C1(C(=O)OC)C2CCCCC2N(S(=O)(=O)c2ccc(C)cc2)[C@@H]1CC(C)=O (some centres undefined) | / | -1.0 | / | 10.5 | / | / | / | / | / | /
O=C(Cn1cnc([N+](=O)[O-])c1)NCCc1ccccc1 | 13.6 | / | 4.3 | / | -10.6 | -7.7 | / | 1.1 | / | -2.0
COc1ccc(C=C2CS(=O)(=O)CC(=Cc3ccc(OC)cc3)C2=O)cc1 | / | 7.0 | / | 6.4 | / | / | / | / | / | /
O=C(CCN1CCC(c2ccccc2)C1)c1ccc2c(c1)OCCO2 (centres undefined) | 19.7 | 82.5* | -9.3 | 82.8* | -20.9 | -18.5 | 80.1* | 5.7 | 86.1* | 10.9
C#CCOCCOCCOCCNc1nc(N2CCN(C(=O)[C@H](CCC(=O)O)n3cc(C(N)CC(C)C)nn3)CC2)nc(N2CCN(C(=O)[C@H](CCC(=O)O)n3cc(C(N)CC(C)C)nn3)CC2)n1 (some centres undefined) | 14.0 | / | -13.6 | / | 2.1 | -1.2 | / | / | / | /
CCN(CCNCC(O)COc1ccccc1C(C)C)c1cccc(C)c1 (centres undefined) | -12.7 | 73.3* | 7.8 | 42.6 | -5.0 | 30.6* | 78.8* | 19.9* | 57.7* | 38.6*
COC(=O)C1=C(C)N(C)C(=NCc2ccccc2)NC1CCc1ccccc1 (centres undefined) | / | 5.6 | / | -1.2 | / | / | / | / | / | /
O=C(C(=O)N1CCCCCC1)c1c[nH]c2ccccc12 | / | 2.7 | -17.7 | -10.0 | / | / | / | / | / | /
COc1ccc(C2(SCC(N)C(=O)O)c3ccccc3-c3ccccc32)cc1 (centres undefined) | / | 6.4 | / | -19.9 | / | / | / | / | / | /
COc1ccc(CC(N)c2csc(NC(=O)c3cc(C(C)(C)C)oc3C)n2)cc1 (centres undefined) | / | 48.0* | / | 28.3 | / | / | 29.6 | 30.1* | 40.1 | 51.0*
CCOC(=O)[C@]12CCCC=C1N(CCC1=CCCCC1)C(=O)[C@H](CC(=O)NCc1cccs1)C2 | / | 2.2 | / | 3.4 | / | / | / | / | / | /
COc1ccc2ccccc2c1/C=N/NC(=O)c1cccc(Br)c1 | 46.6 | 3.3 | -4.8 | -13.5 | -9.4 | -27.2 | / | / | / | /
Cc1cccc(C(=O)NC2CCN(S(=O)(=O)c3cccc(F)c3)CC2)c1 | / | -0.9 | / | 14.3 | / | / | / | / | / | /
O=C(NCc1cccs1)C1CC(c2ccc(Cl)c(Cl)c2)=NO1 (centres undefined) | 29.1 | 4.6 | 3.9 | 11.3 | 29.8 | 29.7 | / | / | / | /
COc1ccc(Cl)cc1NC(=O)C(OC)c1ccccc1 (centres undefined) | 6.9 | 2.9 | 5.1 | -4.7 | -15.4 | 15.3 | / | / | / | /
NC(Cc1ccc(F)cc1)c1csc(NC(=O)NC(c2ccccc2)c2ccccc2)n1 (centres undefined) | / | 56.4* | / | 67.8* | / | / | 25.1 | 23.0* | 35.4 | 44.7*
Cc1ccc(C(=O)NC(=S)NNC(=O)c2ccccc2O)cc1 | -1.6 | 114.1* | -14.2 | 31.9 | 3.6 | -10.5 | 127.4* | 96.7* | 77.0* | 44.7*
SMILES | OX1R antag-1 | TAAR1 ag | GPR7 antag | TAAR1 antag | OX1R antag-2 | CHO parental Ca | TAAR1 ag confirm | Ga16 nonsel ag | TAAR1 desensitize | Ga16 nonsel ant
O=C1S/C(=C\c2ccc(N3CCOCC3)o2)C(=O)N1c1ccccc1 | 16.2 | 208.9* | -6.1 | 82.9* | -19.3 | -3.8 | 140.4* | 162.7* | 81.6* | 87.4*
O=C(CCCN=C1NS(=O)(=O)c2ccccc21)OCC(=O)c1ccc(F)cc1 | 9.5 | 67.3* | / | 30.5 | 12.4 | 4.4 | 85.8* | 33.2* | 33.5 | 29.6*
Cn1ncc(Cl)c1C(=O)Nc1ccc2c(c1)OCO2 | 11.9 | 0.0 | -22.1 | -7.0 | -1.8 | -3.7 | / | / | / | /
Cc1cc(Nc2ccc(Cl)cc2)nc(NCc2ccccc2)n1 | 26.3 | 54.7* | 4.5 | -8.1 | -2.2 | 19.9 | 80.6* | 35.0* | 53.4* | 29.3*
O=C(N[C@H](C(=O)N1CCC[C@H]1C(=O)NC1CCCC1)C1CCCCC1)c1cccs1 | / | -0.9 | / | -27.7 | / | / | / | / | / | /
COc1ccc(C(=O)NC(=S)NNC(=O)c2ccncc2)cc1Br | 6.1 | 60.4* | / | 14.0 | -1.9 | 1.0 | 34.8 | 32.2* | 22.5 | 18.2
Cc1cc(C(=O)N2CCN(c3ccccc3O)CC2)c(C)o1 | 13.3 | 10.0 | / | 21.7 | -21.1 | -19.8 | / | / | / | /
c1ccc(CNc2ncnc3c2oc2ccccc23)nc1 | 11.0 | 2.4 | -11.2 | 10.4 | -9.0 | -6.4 | / | / | / | /
O=C(NC(=S)NNC(=O)c1ccccc1O)c1ccc(F)cc1 | 16.0 | 90.0* | -2.9 | 20.6 | -0.1 | 4.1 | 54.5* | 58.4* | 20.1 | 21.9*
COc1cccc(O)c1CN1CCC(C(=O)Nc2ccc(-c3cccc(C)c3)cc2)CC1 | 2.8 | 52.9* | 0.3 | 34.5 | -1.7 | 1.2 | 33.0 | 17.6* | 40.9 | 36.8*
Cc1cccc(NC(=O)N2CCc3ccccc3C2)c1C | / | 79.8* | -10.3 | 51.8* | / | / | 80.3* | 0.8 | 28.9 | -4.4
CNC(=O)Nc1ccc(S(N)(=O)=O)cc1 | 2.9 | 0.0 | -4.3 | -6.3 | -17.9 | 6.9 | / | / | / | /
